# Measurements published in PubChem BioAssay.
# Calls of active or inactive are those of the source.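 How the source made its calls, unless noted: active means fluorescence slope after compound addition differing from the mean of all tested samples at 99.7% confidence, mostly higher but some lower; inactive means the rest.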
# What was measured:
# [1] = inhibitors of TNFa-induced NFkB p65 translocation, primary screen, imaging, HUVEC, MLSMR starter and 10KST1 sets (AID 438;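 active means inhibition above 20% together with a positive visual image hit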;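 further: compound added about 3h40 before a 20 min TNFalpha stimulation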;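 on inhibition: signal is the nuclear over cytoplasmic p65 intensity ratio per well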); conditions: HUVEC TNFa-induced p65 nuclear translocation; cell count: measured here: nuclei count (cytotoxicity indicator), at 2.08 µM; inhibition: at 2 µM, stronger effect = higher value, 0% TNFa-plus-vehicle, 100% no-TNFa wells
# [2] = inhibitors of mutant huntingtin aggregation, primary screen, imaging, exon1htt(103Q)mCFP cells, high-content imaging (AID 483;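 active means visual image review flags a hit and inhibition of aggregation exceeds 20%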;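 further: compound exposure lasted 3 days before fixation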;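 on nuclei count: percent of the per-plate median nuclei count of sample wells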); conditions: exon1htt(103Q)mCFP cell line, aggregate imaging, at 2 µM; inhibition of aggregation: stronger effect = higher value; nuclei count: measured here: cell count, toxicity
# [3] = inhibitors of E-selectin induction by TNFa, primary screen, imaging, HUVEC, immunofluorescence, MLSMR starter and 10KST1 sets (AID 487;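 active means visually confirmed hit in the image check and inhibition above 20%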;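 on inhibition: signal is fraction of cell area covered by stained E-selectin grains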;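 on nuclei count: 100% = median nuclei count of all wells on the same plate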); conditions: HUVEC TNFalpha-induced E-selectin immunofluorescence imaging, at 2 µM; inhibition: stronger effect = higher value; nuclei count: measured here: cell number, toxicity
# [4] = molecular target: Voltage-gated potassium channel subunit beta-2 (Rattus norvegicus) (UniProt P62483); assay: KvBeta enzyme negative modulators, primary screen, biochemical, NADPH fluorescence (AID 622;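 active means fluorescence slope higher than the sample average by over 3 SD, cut at about -0.22 in these data, passing the limit was not always enough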;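 further: slope of raw intensity against log time taken from 70 to 1610 s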); conditions: recombinant KvBeta, 4-cyanobenzaldehyde reduction, at 10 µM, stronger effect = higher value
# Chain of Voltage-gated potassium channel subunit beta-2 (Rattus norvegicus) (P62483 whole entry, looked up): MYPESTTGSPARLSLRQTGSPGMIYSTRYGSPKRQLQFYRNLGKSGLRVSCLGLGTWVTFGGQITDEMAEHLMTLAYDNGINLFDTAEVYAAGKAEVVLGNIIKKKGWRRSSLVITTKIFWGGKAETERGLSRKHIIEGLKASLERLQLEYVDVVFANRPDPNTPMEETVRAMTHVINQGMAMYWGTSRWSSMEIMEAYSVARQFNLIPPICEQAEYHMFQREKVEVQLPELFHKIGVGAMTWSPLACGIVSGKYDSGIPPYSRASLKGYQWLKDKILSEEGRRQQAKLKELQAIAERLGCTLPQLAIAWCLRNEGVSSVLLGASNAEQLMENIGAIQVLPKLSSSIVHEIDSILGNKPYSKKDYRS
# [5] = molecular target: Voltage-gated potassium channel subunit beta-2 (Rattus norvegicus) (UniProt P62483); assay: KvBeta positive modulators, primary screen, biochemical, NADPH fluorescence (AID 623;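 active means NADPH fluorescence slope more negative than the mean of all samples by about 3 SD, 99.7% confidence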;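 further: fluorescence intensity change per second fitted from 20 to 320 s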); conditions: Recombinant KvBeta, NADPH fluorescence decrease slope, 10 min; at 10 µM; stronger effect = lower value
# [6] = molecular target: Muscarinic acetylcholine receptor M4 (Homo sapiens) (UniProt P08173); assay: compounds altering M4/GIRK thallium flux, either direction, primary screen, M4 allosteric agonist project, cell-based, HEK293 M4/GIRK, BTC-AM (AID 625); conditions: at 10 µM, actives lie on both sides;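 further: thallium influx through GIRK channels coupled to M4 in HEK293 cells with BTC-AM dye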
# Chain of Muscarinic acetylcholine receptor M4 (Homo sapiens) (P08173 whole entry, looked up): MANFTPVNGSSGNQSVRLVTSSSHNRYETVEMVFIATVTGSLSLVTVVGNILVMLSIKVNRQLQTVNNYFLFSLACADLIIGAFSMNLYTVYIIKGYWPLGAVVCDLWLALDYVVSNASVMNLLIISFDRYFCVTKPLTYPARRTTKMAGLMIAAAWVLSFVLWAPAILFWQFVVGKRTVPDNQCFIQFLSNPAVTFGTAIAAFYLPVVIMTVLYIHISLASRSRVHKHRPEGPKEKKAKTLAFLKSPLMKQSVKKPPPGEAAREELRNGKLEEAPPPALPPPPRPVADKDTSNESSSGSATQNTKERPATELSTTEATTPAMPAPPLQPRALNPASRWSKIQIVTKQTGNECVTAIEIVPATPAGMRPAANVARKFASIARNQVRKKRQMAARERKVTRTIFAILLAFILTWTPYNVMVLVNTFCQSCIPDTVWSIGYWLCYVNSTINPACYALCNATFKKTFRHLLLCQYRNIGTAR
# Procedure, shortened: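 assay system = HEK293 cells with M4 receptor and GIRK channels | medium = pH 7.3 thallium assay buffer | doses = 10 µM final, single point | timing = cells overnight at 37 °C, BTC-AM loading 1 h, reads 2 min total | signal = BTC-AM fluorescence, 1 Hz kinetic reads | read-out = post-addition slope, 15–24 s, of baseline-normalized fluorescence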
# [7] = inhibitors of Sendai virus-induced IRF3 signaling, primary screen, TLR/RLR signaling modifier project, cell-based, Sendai virus stimulus, luciferase, 10K MLSCN set (AID 602276;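 active means inhibition at or above 50% at 10 µM; inactive means inhibition below 50%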;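 further: firefly luciferase from ISG56 promoter only with Renilla not read in this screen; 0% = Sendai virus plus DMSO and 100% = medium plus DMSO without virus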); conditions: HEK293 RL24 IRF3 luciferase reporter, at 10 µM, stronger effect = higher value
# [8] = inhibitors of poly I:C-induced TLR3 signaling, primary screen, cell-based, poly I:C stimulus, luciferase, 10K MLSCN set (AID 602277;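 active means inhibition of the reporter signal at or above 50%; inactive means inhibition below 50%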); conditions: HEK293-TLR3 RL24 IRF3 luciferase reporter, at 10 µM, stronger effect = higher value
Structure (SMILES),cell count [1],inhibition [1],inhibition of aggregation [2],nuclei count [2] [%],inhibition [3],nuclei count [3] [%],fluorescence slope [4],NADPH fluorescence slope [5],fluorescence slope [6],inhibition [7],inhibition [8]
Cc1ccc(Oc2ccc(-c3nc(N)nc(N)n3)cc2)cc1,366,-6% (inactive),9% (inactive),105,-62.6% (inactive),125,-0.547 (inactive),-2.9e-05 (inactive),0.00425 (inactive),7.07% (inactive),11.6% (inactive)
COc1cccc(C2C(C#N)=C(N)OC3=C2C(=O)CCC3)c1OC(=O)c1ccco1 (stereo not drawn),384,4.7% (inactive),-12.3% (inactive),103,52.8% (inactive),88.3,-0.513 (inactive),-3.8e-05 (inactive),0.00509 (inactive),12.4% (inactive),10.4% (inactive)
COc1cccc(Nc2c(F)c(F)c(F)c(F)c2C(=O)O)c1,246,-4% (inactive),9.3% (inactive),77.5,-11.9% (inactive),96.6,-0.587 (inactive),-3.3e-05 (inactive),0.00658 (inactive),10.2% (inactive),11.4% (inactive)
Cc1ccc(C)c(C(=O)NC2CC(C)(C)NC(C)(C)C2)c1,690,0.8% (inactive),14% (inactive),94,-8.2% (inactive),96,-0.578 (inactive),-5.3e-05 (inactive),0.00855 (inactive),-2.48% (inactive),9.21% (inactive)
COc1cccc2cc(C(=O)N3CCc4ccccc43)c(=O)oc12,274,4.3% (inactive),-4.2% (inactive),106,18.4% (inactive),99,-0.466 (inactive),-5.5e-06 (inactive),0.00512 (inactive),8.43% (inactive),21% (inactive)
O=C(NCc1n[nH]c(=S)n1-c1ccc(F)cc1)c1ccco1,711,-16.8% (inactive),-0.3% (inactive),102,-72.4% (inactive),126,-0.463 (inactive),-2.7e-05 (inactive),0.00529 (inactive),12.1% (inactive),13.9% (inactive)
O=C(Nc1ccc2c(c1)OCO2)c1ccc(Br)c(S(=O)(=O)N2CCCC2)c1,660,-5.2% (inactive),-2% (inactive),103,-99.5% (inactive),90.4,-0.505 (inactive),-6.5e-05 (inactive),0.0042 (inactive),-20.9% (inactive),-15.4% (inactive)
Cc1ccc(F)cc1NC(=O)c1cccc2nccnc12,532,-45.9% (inactive),-49.2% (inactive),13.4,-61% (inactive),108,-0.554 (inactive),2e-05 (inactive),0.00494 (inactive),-11.7% (inactive),-19.2% (inactive)
Cc1ccc(Nc2nc(CSc3nnnn3C)cs2)cc1,549,-15.4% (inactive),3.7% (inactive),79.2,5.9% (inactive),109,-0.458 (inactive),-0.000383 (inactive),0.00561 (inactive),-54.9% (inactive),98.7% (active)
CCOC(=O)c1c(NC(=O)OC)sc(C(=O)N(C)C)c1C,321,-5.4% (inactive),1.3% (inactive),103,1.1% (inactive),115,-0.312 (inactive),-4.5e-05 (inactive),0.00682 (inactive),7.2% (inactive),14.6% (inactive)
CC1(C)Cc2nc3oc4c(N(CCO)Cc5ccccc5)ncnc4c3cc2CO1,558,6.7% (inactive),-1.1% (inactive),101,-29.7% (inactive),122,-0.27 (inactive),-1.6e-05 (inactive),0.0057 (inactive),-1.42% (inactive),5.17% (inactive)
CCNC(=O)CC1C(=O)N(c2ccc(F)cc2)C(=O)N1CCC(C)C (stereo not drawn),357,-10.8% (inactive),17.4% (inactive),92.3,-21.1% (inactive),106,-0.525 (inactive),-5.9e-06 (inactive),0.00457 (inactive),4.4% (inactive),15.9% (inactive)
O=C(c1ccc2c(c1)OCO2)N1CCNc2ccccc2C1,518,-0.5% (inactive),21.2% (inactive),91,-14.3% (inactive),85.2,-0.559 (inactive),-3.1e-05 (inactive),0.00561 (inactive),8.51% (inactive),2.68% (inactive)
CCOC(=O)c1cc(-c2ccc3c(c2)OCO3)nc2onc(C)c12,402,3.7% (inactive),21.3% (inactive),64.3,-64.2% (inactive),106,-0.00965 (inactive),-7.8e-06 (inactive),0.00537 (inactive),-6.27% (inactive),-18.4% (inactive)
O=C(Nc1nccs1)c1ccc(Cl)c(S(=O)(=O)N2CCCCC2)c1,355,1.3% (inactive),30.8% (active),109,-4.7% (inactive),117,-0.311 (inactive),-3.8e-05 (inactive),0.00573 (inactive),8.7% (inactive),7.95% (inactive)
CCc1nnc(NC(=O)OCc2ccccc2)s1,414,8.1% (inactive),0.2% (inactive),99.3,-59.3% (inactive),120,-0.579 (inactive),-1.5e-05 (inactive),0.00857 (inactive),-17.2% (inactive),-43.4% (inactive)
COCC(=O)Nc1sc2c(c1C(=O)OC)C(C(=O)OC)CC2 (stereo not drawn),403,-3.4% (inactive),-1.9% (inactive),93.9,9.9% (inactive),105,-0.481 (inactive),7e-05 (inactive),0.00577 (inactive),-8.7% (inactive),0.35% (inactive)
N#CCSc1nc2c(c(C3CC=CCC3)c1C#N)CCC2 (stereo not drawn),436,8% (inactive),-9.6% (inactive),100,-44.5% (inactive),112,-0.552 (inactive),-1.6e-05 (inactive),0.00409 (inactive),-0.626% (inactive),27.7% (inactive)
Cc1nc2ccccc2c2oc(C(=O)NCc3ccccn3)cc12,234,-3.8% (inactive),17.9% (inactive),65.8,-75.8% (inactive),102,-0.397 (inactive),7.6e-05 (inactive),0.00573 (inactive),-2.75% (inactive),-16.5% (inactive)
O=C(CN1C(=O)COc2ccccc21)NCCCN1CCc2ccccc2C1,698,-5.4% (inactive),-7.3% (inactive),106,-13.4% (inactive),106,-0.625 (inactive),1.2e-05 (inactive),0.00746 (inactive),11.3% (inactive),33.1% (inactive)
O=C(NCc1ccc2c(c1)OCO2)c1cc2n(n1)C(C(F)(F)F)CC(c1ccc3c(c1)OCO3)N2 (stereo not drawn),407,-1.6% (inactive),26.5% (inactive),89.1,-32% (inactive),106,-0.558 (inactive),-4.2e-05 (inactive),0.0053 (inactive),18.5% (inactive),24.4% (inactive)
CCOC(=O)C1=C(CC)Nc2ccccc2N=C1NC(=O)Nc1ccccc1OC,485,-12.3% (inactive),7.2% (inactive),116,-15% (inactive),119,-0.593 (inactive),2.9e-06 (inactive),0.00703 (inactive),26.2% (inactive),38.4% (inactive)
CCn1nc(C(=O)OCC(=O)c2cc(C)n(Cc3cccs3)c2C)c2ccccc2c1=O,381,-2.1% (inactive),25.7% (inactive),90.2,-97.8% (inactive),113,-0.556 (inactive),0.000162 (inactive),0.00739 (inactive),19.8% (inactive),7.59% (inactive)
Cc1ccccc1CNS(=O)(=O)c1ccc2c(c1)OCCO2,450,3.6% (inactive),2.1% (inactive),108,-11.6% (inactive),96.6,-0.558 (inactive),-1.9e-05 (inactive),0.00348 (inactive),7.7% (inactive),11.3% (inactive)
O=C(Nc1ccc(S(=O)(=O)NC2CCCC2)cc1)c1cnccn1,288,1.5% (inactive),0.6% (inactive),97.1,-54% (inactive),117,-0.543 (inactive),-1.1e-05 (inactive),0.00448 (inactive),10.3% (inactive),11.7% (inactive)
CC(C)(C)Nc1nc(OCC(F)(F)F)nc(OCC(F)(F)F)n1,448,11.9% (inactive),-14.2% (inactive),103,-0.8% (inactive),114,-0.424 (inactive),-0.000395 (inactive),0.00457 (inactive),7.39% (inactive),8.5% (inactive)
CCOC(=O)C1CCN(C(=O)Nc2ccc3snnc3c2)CC1,408,5.7% (inactive),5% (inactive),89.8,-38.5% (inactive),107,-0.206 (inactive),-2.9e-05 (inactive),0.00565 (inactive),13.9% (inactive),10.8% (inactive)
O=C(Cn1nc(-c2ccc(Cl)cc2)ccc1=O)NCCCN1CCN(Cc2ccccc2)CC1,518,10.6% (inactive),-12.5% (inactive),97.4,-351% (inactive),135,-0.585 (inactive),3e-05 (inactive),0.00673 (inactive),-9.82% (inactive),-23.5% (inactive)
